System: MS2 coat protein
Assay: apparent Kd, MS2 coat protein; higher = weaker binding; RNA-MaP array
How it was run: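 RNA designs were transcribed from sequenced DNA templates on an Illumina sequencing chip and then incubated at room temperature with fluorescently labeled MS2 coat protein at 1.5 nM to 3 μM, with or without input ligand, in Tris-HCl pH 7.5 buffer containing KCl, MgCl2, BSA, DTT, tRNA and Tween20. Incubation lasted 0.8–1.5 h at the lowest protein concentrations and 10–20 min at the highest. Apparent Kd is the median of binding-curve fits made for each cluster. Designs measured on fewer than 10 clusters were excluded.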

[1] = designed as: ON switch for flavin mononucleotide, no ligand
[2] = ligand present: flavin mononucleotide, designed as: ON switch for flavin mononucleotide
[3] = designed as: OFF switch for flavin mononucleotide, no ligand
[4] = ligand present: flavin mononucleotide, designed as: OFF switch for flavin mononucleotide
[5] = designed as: OFF switch for tryptophan, no ligand
[6] = ligand present: tryptophan, designed as: OFF switch for tryptophan
[7] = designed as: ON switch for tryptophan, no ligand
[8] = ligand present: tryptophan, designed as: ON switch for tryptophan

Sequence | apparent Kd [3] | apparent Kd [4] | further results
GCGUGACAUGAGGAUCACCCAUGUGGCCUCGGGCUAGGAUAUGCUGAUAUACUCACCACCGCAGAAGGAGCUUCAC | – | – | apparent Kd [1]: 142 nM; apparent Kd [2]: 131 nM
CUGUACCGAAUAGGAUAUGAAAAGAAGGUAAAUUCAGAAGGAUUCAAUUAAUUUACAUGAGGAUCACCCAUGUCUAAGCAAACA | – | – | apparent Kd [1]: 12.2 nM; apparent Kd [2]: 8.39 nM
GGGUAACAUGAGGAUCACCCAUGUGAGGAUAUCCAUUGUUGGCGACCGGUACGACCACGGAGAAGGCACAGUUC | 35 nM | 69.5 nM | –
CAGGAUCCGAAGAAGGGCAUCGGCCACAGGGCUGCAGGAUAUUCAAUUCAUGCAACAUGAGGAUCACCCAUGUAAUGGGCCGUU | 27.5 nM | 22.3 nM | –
ACUCAGUGAGGAUAUAUAGACGAGGAAAAGUGGAAACUUGAAUAGAAGGCACAUGAGGAUCACCCAUGUCGACG | 8.5 nM | 10.8 nM | –
CCGGCAACGUAAGGAUAUGAUUCGCGUCUUGACAUGAGGAUCACCCAUGUAACUGUCGAAAUGGCUCAGAAGGUACCAGUGCCC | – | – | apparent Kd [1]: 26.6 nM; apparent Kd [2]: 17.9 nM
AAUUGAAACAGAGGUAUAUACGGACAUUACCGAGGACCGGUACGGCCGCCACUCGACCUAAAACAUGAGGAUCACCCAUGUAGCA | – | – | apparent Kd [5]: 13.1 nM; apparent Kd [6]: 13.6 nM
AAAACUUCUAAGAAGGUGAUUUGGGCAUAUCGUCGUUUUACAUGAGGAUCACCCAUGUUUAACGUCAAGGAUAUUAGGGAUUCC | 6.11 nM | 5.9 nM | –
GAACUUCGAGUCAGGAUAUGUACAUCAAAACCAAAACAGAAGGGACAUGAGGAUCACCCAUGUGAGCUAGGAUU | 14.3 nM | 14.4 nM | –
CCCUCGUCAACGGCCGCCACUGUGAUUCACUAAGAUAAUAUUGCACAUGAGGAUCACCCAUGUCUCAGGACCGGGUUGGUGUGUC | – | – | apparent Kd [7]: 105 nM; apparent Kd [8]: 65.9 nM
UGCACCGCAGGAUAUACAAUGGAGGACGUUGUGAAUCAUAGACAUGAGGAUCACCCAUGUAGAAGGGCGUAUAA | 34 nM | 78.5 nM | –
GCAUGCGGCAAGGAUAUCAAUGCUAUGGUCUAAUGAGAAGGUGCCACAUGAGGAUCACCCAUGUUUCCGGCGAG | 30.8 nM | 123 nM | –
GUUUUCAACUUGUAGGAUAUUUCUCACGAGACAUGAGGAUCACCCAUGUAGUGAACCAGGGAUCGAAAGAAGGACAUCAUGACGGU | – | – | apparent Kd [1]: 75.2 nM; apparent Kd [2]: 49.9 nM
AGUCACAUGAGGAUCACCCAUGUGCCAGAACGAGGACCGGUACGGCCGCCACUCGAGGCGUCCGUCGACAAUAAUGUGAACUGCA | – | – | apparent Kd [7]: 10.7 nM; apparent Kd [8]: 12.1 nM
UCCCGCUGCACAGGAUAUUGGAAAAUACAUGAGGAUCACCCAUGUGCUUAUAUGAGGUCUGCCUCCAAGAAGGGUGAGAUAAUC | 113 nM | 89.6 nM | –
ACAUAGUAAGGAUAUCUCCUGUUCGAGAAAGAGAGGCAUAAAGAGAAGGUACAUGAGGAUCACCCAUGUGACGA | 7.51 nM | 7.26 nM | –
CCGUUCGCCGAGAAGGGACAGGACUUAAUAGCGUCAGGAUAUCGCGGACCGUGAUUCUAUGACAUGAGGAUCACCCAUGUGCUU | 34.7 nM | 11.7 nM | –
ACCCGCUCCUGAGGAUAUCCGGCAUGACAUGAGGAUCACCCAUGUGGGCUCGUGGAGGGAGUGCAGGAGAAGGCAGUAGGCGCU | 35.7 nM | 82.6 nM | –

Sequence | apparent Kd [3] | apparent Kd [4] | further results
GAAUAAAAUAUAAUAAGAAAACAUGAGGAUCACCCAUGUACAAGAAGGGAGAAACUUAACAUAACUCAGGAUAUUGUUAUAUCA | – | – | apparent Kd [1]: 28.9 nM; apparent Kd [2]: 22.2 nM
AAUACAGCUACGGCCGCCACUUUAACUUGGUAUGGGUCCUUCACAAACAUGAGGAUCACCCAUGUAAGGACCGGGUAGCCUUGUU | – | – | apparent Kd [5]: 21.1 nM; apparent Kd [6]: 35 nM
AGACACAUGAGGAUCACCCAUGUACACGAGCGAGGACCGGUACGGCCGCCACUCGUCCAAGCAACUAAUGAGACUCGUAAGAUGG | – | – | apparent Kd [7]: 24.6 nM; apparent Kd [8]: 29.3 nM
ACAGACAAGUAGAAGGCAAUGAGGAGUGAAAAUUGAGGAUAUACCAGCAUGAGUGCCUACAUGAGGAUCACCCAUGUGUAGAUU | 388 nM | 395 nM | –
UCCUAUUCAGGAUAUGCGACACGAAACAUGAGGAUCACCCAUGUCUGGGCACCUCAAAGCGCAGAAGGGAACAACG | 665 nM | 321 nM | –
UAUAAUGAAGGAUAUACAUGAGGAUCACCCAUGUUAGACUCUCAGUCGACAGUAAUCCGUAGAAGGUCAUGCCA | 12.3 nM | 13.6 nM | –
UGAACACUGUGAGGAUAUCCACAUGAGGAUCACCCAUGUUUCCUCAGUGAUGCUAUAGCUUCCACGGAGAAGGCACAUGUAAUC | 31.2 nM | 48.2 nM | –
UAUUUGGGCAAGAAGGCAGGUUACAGCCAGCAUUAUCCACAUGAGGAUCACCCAUGUUCGGCGACUGAGGAUAUUGCCAAACCU | 38.5 nM | 37.5 nM | –
AAGGGCGACGGACAGGAUAUAGUUAUUGUUACAUGAGGAUCACCCAUGUCUCCAGGUCUUUGACGCUAGAAGGGUCCCUCCUCGAC | – | – | apparent Kd [1]: 61.2 nM; apparent Kd [2]: 26.5 nM
UACAAAUAUCAUUACAUGAGGAUCACCCAUGUGGGACGUCGUAGAAGGGAGAUUCAAAUACAAGCUCAGGAUAUACAACUUCUG | – | – | apparent Kd [1]: 181 nM; apparent Kd [2]: 80.1 nM
GCGCUAUUUAUUGAUACCAGAUACAGGAAUCACAUGAGGAUCACCCAUGUGGAAUGAAGGAUCCCUUGGCAGCAAUAGUCAAAAU | – | – | apparent Kd (designed as: ON switch for theophylline, no ligand): 17.8 nM; apparent Kd (ligand present: theophylline, designed as: ON switch for theophylline): 10.8 nM
CAUGUAGGCGAGAAGGCAACCGCGGUCCGGGAUUGAGGAUAUCGGCCAGGUGAUCCCGCCCAACAUGAGGAUCACCCAUGUAGC | 339 nM | 202 nM | –
AAGUACUUUGAGAAGGACCUCUCGAACAUGAGGAUCACCCAUGUCACGGAGUACCCGAUCGGCUGGUAGGAUAUCAUGGUACCG | – | – | apparent Kd [1]: 9.89 nM; apparent Kd [2]: 8.15 nM
GCUAGACAUGAGGAUCACCCAUGUGAGGAUAUUAGCCAAUCGAGUAAUCCGCUAUAGUUAAGAAGGCACGUGAU | 16.7 nM | 16 nM | –
CUCGGAAACGGAGGAUAUAGCUGAAGAGGAUUACUAGAAGGCCGAGACAUGAGGAUCACCCAUGUUUUCUCAAGUCGCAGUUUA | 7.93 nM | 9.48 nM | –
GCACCGCGAGGAUAUACUCUGGCUAUAAUACCAUAUGACAAACAUGAGGAUCACCCAUGUAGAAGGCGCGAUGU | 10.4 nM | 14.2 nM | –
AUCGAUAAGAAGAAGGUGUGACAUGAGGAUCACCCAUGUUAUUGAACAGCACAUGAUCACAGAUACAAGGAUAUUCUACGUAUG | 24.4 nM | 23.7 nM | –
GUAUUACGGACGGCCGCCACUGUGGGACAUGAGGAUCACCCAUGUGGCGCUACUUACAAGUGCGACAGGACCGGGUCAUGGUUUG | – | – | apparent Kd [7]: 811 nM; apparent Kd [8]: 301 nM

Reference: the EternaBench riboswitch data
